Test results taken from ChEMBL document CHEMBL4038304, “Chiral Indolylarylsulfone Non-Nucleoside Reverse Transcriptase Inhibitors as New Potent and Broad Spectrum Anti-HIV-1 Agents” (J Med Chem, 2017).
Calls of active or inactive are those of the source. The rule behind the calls is not given here.

Experiments:
[1] = molecular target: Human immunodeficiency virus type 1 reverse transcriptase (Human immunodeficiency virus 1, UniProt Q72547, K103N); test: Inhibition of HIV1 reverse transcriptase p66 K103N mutant associated RNA dependent DNA polymerase activity expressed in Escherichia coli assessed as reduction in [3H]dTTP incorporation using poly(rA)/oligo(dT) as template/primer by scintillation counting analysis
[2] = system: Human immunodeficiency virus 1; test: Antiviral activity against HIV1 harboring reverse transcriptase Y188L mutant infected in human […] cells assessed as protection against virus-induced cytopathic effect measured on day 5 post infection by MTT assay; format: functional, cell-based; conditions: Human immunodeficiency virus 1, 120 h
[3] = molecular target: Human immunodeficiency virus type 1 reverse transcriptase (Human immunodeficiency virus 1, UniProt Q72547); test: Inhibition of HIV1 NL4-3 reverse transcriptase His-tagged p66/p51 associated RNA dependent DNA polymerase activity expressed in Escherichia coli assessed as reduction in [3H]dTTP incorporation using poly(rA)/oligo(dT) as template/primer by scintillation counting analysis
[4] = system: Human immunodeficiency virus 1; test: Antiviral activity against HIV1 harboring reverse transcriptase K103N /[…] double mutant infected in human […] cells assessed as protection against virus-induced cytopathic effect measured on day 5 post infection by MTT assay; format: functional, cell-based; conditions: Human immunodeficiency virus 1, 120 h
[5] = molecular target: Human immunodeficiency virus type 1 reverse transcriptase (Human immunodeficiency virus 1, UniProt Q72547, Y181I); test: Inhibition of HIV1 reverse transcriptase p66 Y181I mutant associated RNA dependent DNA polymerase activity expressed in Escherichia coli assessed as reduction in [3H]dTTP incorporation using poly(rA)/oligo(dT) as template/primer by scintillation counting analysis
[6] = Inhibition of HIV1 reverse transcriptase p66 K103N/[…] double mutant associated RNA dependent DNA polymerase activity expressed in Escherichia coli assessed as reduction in [3H]dTTP incorporation using poly(rA)/oligo(dT) as template/primer by scintillation counting analysis; design: species or system Human immunodeficiency virus 1
[7] = system: Human immunodeficiency virus 1; test: Antiviral activity against HIV1 harboring reverse transcriptase Y181C mutant infected in human […] cells assessed as protection against virus-induced cytopathic effect measured on day 5 post infection by MTT assay; format: functional, cell-based; conditions: Human immunodeficiency virus 1, 120 h
[8] = molecular target: Human immunodeficiency virus type 1 reverse transcriptase (Human immunodeficiency virus 1, UniProt Q72547, Y181C); test: Inhibition of HIV1 reverse transcriptase p66 Y181C mutant associated RNA dependent DNA polymerase activity expressed in Escherichia coli assessed as reduction in [3H]dTTP incorporation using poly(rA)/oligo(dT) as template/primer by scintillation counting analysis
[9] = system: Human immunodeficiency virus 1; test: Antiviral activity against HIV1 harboring reverse transcriptase K103N mutant infected in human […] cells assessed as protection against virus-induced cytopathic effect measured on day 5 post infection by MTT assay; format: functional, cell-based; conditions: Human immunodeficiency virus 1, 120 h
[10] = system: Human immunodeficiency virus 1; test: Antiviral activity against HIV1 NL4-3 infected in human […] cells assessed as protection against virus-induced cytopathic effect measured on day 5 post infection by MTT assay; format: functional, cell-based; conditions: Human immunodeficiency virus 1, NL4-3, 120 h
In short: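 Values are means of two to three independent experiments, each run in triplicate. The lowest detectable concentration is reported where activity fell below the assay limit.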

[11] = Cytotoxicity against human MT4 cells assessed as cell viability by MTT assay; format: cell-based
In short: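 Uninfected MT-4 cells scored for viability by MTT. […] Values are means of two to three independent experiments, each run in triplicate.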

[12] = Selectivity index, ratio of CC50 for human MT4 cells to EC50 for HIV1 NL4-3 infected in human MT4 cells; format: toxicity, cell-based; conditions: read-out: Ratio CC50/EC50
In short: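 SI computed as CC50/EC50, using the MTT-based CC50 in uninfected MT-4 cells and the MTT-based EC50 against HIV-1 NL4-3-induced cell death in MT-4 cells. Experiments were run in triplicate, two to three times.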

BV-2 [13] = test: Cytotoxicity against C57BL/6 mouse BV2 cells assessed as effect on cell proliferation rate at 10 to 10000 nM up to 48 hrs by MTT assay; format: cell-based; conditions: bv-2, 48 h, 10 µM
In short: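 BV2 microglial cells cultured with compound at 10, 102, 103 and 104 nM, then proliferation rate measured.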

BV-2 [14] = test: Downregulation of CD86 mRNA levels in C57BL/6 mouse BV2 cells at 1000 nM after 24 hrs by RT-PCR assay; format: functional, cell-based
BV-2 [15] = test: Effect on CD163 mRNA levels in C57BL/6 mouse BV2 cells at 1000 nM after 24 hrs by RT-PCR assay; format: functional, cell-based
[16] = system: hippocampal neurons (Mus musculus); test: Neuroprotective activity against glutamate-induced excitotoxicity in C57BL/6 mouse hippocampal neurons assessed as increase in cell viability at 1000 nM preincubated for 30 mins followed by reincubation in conditioned culture media for 18 hrs in presence of glutamate by hemacytometric analysis
BV-2 [17] = test: Effect on fizz mRNA levels in C57BL/6 mouse BV2 cells at 1000 nM after 24 hrs by RT-PCR assay; format: functional, cell-based
[18] = system: Human immunodeficiency virus 1; test: Ratio of EC50 for HIV-1 harboring reverse transcriptase K103N mutant infected in human MT4 cells to EC50 for HIV1 NL4-3 infected in human MT4 cells; format: functional
In short: (§1)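 Fold change calculated as EC50 against the stated resistant mutant HIV-1 strain divided by EC50 against wild-type NL4-3. Both EC50s come from MTT read-out of virus-induced death in MT-4 cells, mean of two to three independent experiments each in triplicate.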

[19] = system: Human immunodeficiency virus 1; test: Ratio of EC50 for HIV-1 harboring reverse transcriptase K103N/[…] double mutant infected in human MT4 cells to EC50 for HIV1 NL4-3 infected in human MT4 cells; format: functional; in short: as §1
[20] = system: Human immunodeficiency virus 1; test: Ratio of EC50 for HIV-1 harboring reverse transcriptase Y181C mutant infected in human MT4 cells to EC50 for HIV1 NL4-3 infected in human MT4 cells; format: functional; in short: as §1
BV-2 [21] = test: Antineuroinflammatory activity in C57BL/6 mouse BV2 cells assessed as inhibition of LPS-induced nitric oxide production at 1 to 10 uM after 24 hrs by Griess assay; format: functional, cell-based
[22] = system: Human immunodeficiency virus 1; test: Ratio of EC50 for HIV-1 harboring reverse transcriptase Y188L mutant infected in human MT4 cells to EC50 for HIV1 NL4-3 infected in human MT4 cells; format: functional; in short: as §1
BV-2 [23] = test: Downregulation of iNOS mRNA levels in C57BL/6 mouse BV2 cells at 1000 nM after 24 hrs by RT-PCR assay; format: functional, cell-based

SMILES	IC50 [1] [nM]	EC50 [2] [nM]	IC50 [3] [nM]	EC50 [4] [nM]	IC50 [5] [µM]	IC50 [6] [µM]	EC50 [7] [nM]	IC50 [8] [µM]	EC50 [9] [nM]	EC50 [10] [nM]	CC50 [11] [µM]	Activity (BV-2 [13])	Activity (BV-2 [15])	Activity [16]	Activity (BV-2 [17])	Activity (BV-2 [21])	Activity (BV-2 [23])	other results
Cc1cc(C)cc(S(=O)(=O)c2c(C(=O)N[C@H](C)c3ccccc3F)[nH]c3ccc(Cl)cc23)c1	228	165	87	2490	0.456	0.222	0.7	0.456	0.7	0.7	–	–	–	–	–	–	–	–
Cc1cc(C)cc(S(=O)(=O)c2c(C(=O)NC(C)C(=O)NCc3ccncc3)[nH]c3ccc(Cl)cc23)c1 (racemic)	–	819	–	838	–	–	21	–	1.9	0.2	19.5	Non-Toxic	inactive	Active	inactive	Active	Active	selectivity ratio [12]: 102000; Activity (BV-2 [14]): Active; Ratio EC50 [18]: 52; Ratio EC50 [19]: 4190; Ratio EC50 [20]: 105; Ratio EC50 [22]: 4095
Cc1cc(C)cc(S(=O)(=O)c2c(C(=O)N[C@@H](C)c3ccccc3F)[nH]c3ccc(Cl)cc23)c1	–	> 51600	175	> 51600	17.2	> 10	680	17.2	103	0.7	–	–	–	–	–	–	–	–
O=C1Nc2ccc(Cl)cc2[C@@](C#CC2CC2)(C(F)(F)F)O1 [EFAVIRENZ]	–	760	–	> 317	–	–	160	–	130	15.9	> 15.8	Non-Toxic	inactive	inactive	inactive	Active	Active	–
Cc1cc(C)cc(S(=O)(=O)c2c(C(=O)N[C@@H](C)C(=O)NCc3ccncc3)[nH]c3ccc(Cl)cc23)c1	417	666	506	857	0.87	> 40	0.7	0.87	0.7	0.7	–	–	–	–	–	–	–	–
Cc1cc(C)cc(S(=O)(=O)c2c(C(=O)N[C@H](C)C(=O)NCc3ccncc3)[nH]c3ccc(Cl)cc23)c1	> 50000	> 23100	13000	7120	61	> 200	181	61	114	0.7	–	–	–	–	–	–	–	–
